# Screens deposited in PubChem by Broad Institute.
# Shown are actives, neighbours in structure and some others; about 3.7% of the full set was active somewhere.
# DENV2 CPE rescue: inhibitors of DENV2 cytopathic effect, primary screen, cell-based, plate reader, single concentration; DENV2-infected cells, cytopathic effect rescue; CPE inhibition, % at 9.99 µM; hit rate 1.7% among 350,000; AID 651640, 2012; in the data active = CPE inhibition above about 20%, passing the limit was not always enough; inconclusive = no clear call, values can overlap the other calls; tested in BHK-21 cells;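 also: 0% = median of neutral control wells and 100% = median of positive control wells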
# F508del corr: F508del CFTR correction, initial screen, CFBE line, single point; AID 720511, 2013; CFBE cells, YFP halide quenching; stimulated with forskolin plus potentiator P3; % fluorescence drop versus neutral controls; hit rate 0.36% among 350,000; activity (quench increase), % at 7.58 µM;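 active = mean added fluorescence quench of at least 8% versus neutral control, with both replicates also reaching 8%; inconclusive = only one of the mean or replicate conditions met; inactive = mean below 8% and not both replicates reaching 8%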;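 also: cells transiently co-express mutant CFTR-F508del with the halide-sensitive YFP; corrector assay measuring rescue of mutant channel to the surface after 24 h compound exposure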
# FGF22 binding: binders of human FGF22 protein, primary screen, FGF22 synaptogenesis inhibitor project, biophysical, thermal shift, single point | Fibroblast growth factor 22 (Homo sapiens), Q9HCT0 | recombinant FGF22 thermal shift, SYPRO orange fluorescence; percent of sucrose octasulfate shift, DMSO zero | activity (Tm shift, normalised), % at 9.99 µM | hit rate 1.5% among 340,000;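 active = mean Tm shift, scaled 0 neutral to 100 positive control, at about 1.3% or above, every replicate too, limit read from the data; inconclusive = no clear call, values can overlap the other calls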
# Target sequence (Q9HCT0 whole entry, looked up): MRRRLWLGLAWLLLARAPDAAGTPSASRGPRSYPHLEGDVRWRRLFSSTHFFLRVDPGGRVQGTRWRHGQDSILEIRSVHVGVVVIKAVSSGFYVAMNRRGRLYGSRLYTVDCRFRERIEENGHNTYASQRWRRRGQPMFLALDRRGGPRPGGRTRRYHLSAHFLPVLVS
# ERAP1 inh: human ERAP1 aminopeptidase inhibitors, primary screen, biochemical, single point, plate reader; Endoplasmic reticulum aminopeptidase 1 (Homo sapiens), Q9NZ08; recombinant ERAP1, Leu-AMC fluorescence, 60 min; hit rate 0.15% among 340,000; AID 652197, 2013; inhibition, % at 10.7 µM;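 active = mean replicate inhibition of at least 30%, or all replicates individually reaching that 30% level; inactive = mean below 30% and not every replicate reaching it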;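 also: 0% = neutral control wells and 100% = L-leucinethiol positive control wells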
# E-selectin induc: E-selectin induction in HUVECs, primary screen, imaging, HUVEC, immunofluorescence imaging, single point; activation, % at 7.58 µM; AID 686992, 2013; P16581; hit rate 0.37% among 260,000; normalized: neutral wells 0, TNF-alpha wells 100;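 active = mean E-selectin-positive cell signal at least 10% of the positive control, reached in at least 60% of replicates, without over 20% cell loss; inconclusive = no rule given, readout overlaps actives, possibly toxicity-flagged; inactive = the rest, including those meeting only one limit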
#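 material = human umbilical vein endothelial cells (HUVEC), E-selectin induction | quantity = 3,000 cells/well | medium = EGM-2 growth medium on 0.1% gelatin-coated wells | technique = immunofluorescence imaging | read-out basis = % PE-positive cells | control set = TNF-alpha positive control, DMSO neutral control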
# Starred values were filed as active, the others as inactive; ? = inconclusive; . = no result given.
SMILES,DENV2 CPE rescue,F508del corr,FGF22 binding,ERAP1 inh,E-selectin induc
C/C=C/c1ccc([C@H]2[C@@H](CO)N[C@@H]2CNC(=O)C2CCC2)cc1,34*,-1,.,-1,0
C[C@@H]1CN([C@H](C)CO)C(=O)c2cc(NS(=O)(=O)c3ccc(Cl)cc3)ccc2O[C@@H]1CN(C)S(=O)(=O)c1ccccc1,-7,-2,0,.,0
CN1C(=O)C(c2cn(C)c3ccccc23)(c2cn(C)c3ccccc23)c2cc(F)ccc21,30*,-1,0,-3,0
COC(=O)CCCCCCC(=O)Nc1ccc(C2OC(CSc3nc4ccccc4s3)CC(c3ccccc3)O2)cc1 (stereo not drawn),-1,-2,0,-1,.
CCOc1ccccc1N,23*,-2,0,-7,.
CO[C@@H]1CN(C)C(=O)c2ccc(NC(=O)c3ccccn3)cc2OC[C@@H](C)N(C(=O)C2CCC2)C[C@H]1C,?,1,0,-2,.
C[C@@H]1CN([C@H](C)CO)C(=O)c2cccc(NS(=O)(=O)c3cn(C)cn3)c2O[C@H]1CN(C)C(=O)Nc1ccc(F)cc1,71*,5,0,-4,410*
CCNC(=O)[C@H]1[C@H](CO)[C@H]2Cn3c(ccc(-c4cccc(OC)c4)c3=O)[C@H]2N1S(C)(=O)=O,28*,.,0,-3,0
COc1cccc(C(=O)N2C[C@@H]3[C@H](c4ccccc42)[C@@H](CO)N3Cc2ccccc2Cl)c1,10,1,0,-1,1
Cc1n[nH]c(C)c1CCCCOc1ccccc1,.,-5,44*,-4,.
COc1ccc2nc(C)cc(N3CCC(C(N)=O)CC3)c2c1,-1,1,43*,3,0
CCC(=O)N(C)C[C@@H]1Oc2ncc(-c3ccccc3OC)cc2C(=O)N([C@H](C)CO)C[C@H]1C,-11,0,0,-2,0
Cc1ccc(Cn2nc(C)c(/C=N/NC(=O)c3cccnc3)c2C)cc1,-4,-2,43*,-2,3
CC(=O)NC[C@@H]1[C@H](c2ccc(-c3cccc(F)c3)cc2)[C@H](CO)N1C(C)=O,25*,0,0,0,-1
COc1ccccc1C#Cc1ccc([C@@H]2[C@@H](C#N)N(C(=O)C3CCC3)[C@H]2CO)cc1,22*,4,0,2,0
O=C(NCC[C@H]1CC[C@H](NS(=O)(=O)c2ccccc2)[C@H](CO)O1)c1ccccc1F,-2,0,0,0,0
C[C@H](CO)N1C[C@H](C)[C@H](CN(C)C(=O)CN(C)C)Oc2cc(C3=CCCCC3)ccc2S1(=O)=O,-11,2,1,-9,0
Cc1ccc(S(=O)(=O)Nc2c(C)nn(C)c2C)cc1C,2,-2,0,-2,0
N/C(=N\OC(=O)c1ccc2c(c1)OCO2)c1cccc(Br)c1,9,-3,0,-6,5
Nc1ccc(-c2cnc3ccccc3n2)cc1,-1,-4,0,-2,.
CCN(C(=O)COC(=O)/C=C/c1ccc2c(c1)OCO2)c1c(N)n(Cc2ccccc2)c(=O)[nH]c1=O,9,0,0,-1,.
COc1ccc(CNC(=O)[C@@H](NC(=O)C2CCN(S(=O)(=O)c3ccccc3)CC2)C(C)C)cc1,7,0,0,-5,5
C[C@@H]1CN([C@H](C)CO)C(=O)c2cc(NC(=O)Nc3ccccc3)ccc2O[C@@H]1CN(C)C(=O)Nc1cccc2ccccc12,-7,-2,0,-5,0
COc1ccc(S(=O)(=O)N2CCCCN3[C@H](CO)[C@@H](c4ccc(C5=CCCC5)cc4)[C@@H]3C2)cc1,-11,-3,0,-1,0
CCC(C)NC(=O)C(Sc1ccccc1)c1ccccc1 (stereo not drawn),3,2,43*,2,.
CCOC(=O)C1=CCN(S(=O)(=O)c2ccc(F)cc2)C1c1cccc(Cl)c1 (stereo not drawn),84*,4,41,9,0
O=[S@]1Oc2ccccc2-c2ccccc21,67*,-4,0,-1,.
Cc1cc(OCC(=O)NC(Cc2ccc(Cl)cc2)C(=O)O)c2c(C)cc(=O)oc2c1 (stereo not drawn),-2,0,1,15,.
